In ChEMBL document CHEMBL2176962, “Repositioning HIV-1 integrase inhibitors for cancer therapeutics: 1,6-naphthyridine-7-carboxamide as a promising scaffold with drug-like properties” (J Med Chem, 2012):
The source made the active and inactive calls. The calls are words filed in the database; no cut-off is given here.

Key:
MDA-MB-435 [1] = experiment: Inhibition of colony formation in human MDA-MB-435 cells treated continuously for 7 days by crystal violet staining based colony formation assay; assay type: functional, cell-based
In short: (§1)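 MDA-MB-435 cells (500 per well) were adhered overnight and treated with compound at 10 μM, or across a dose range. The methods describe a 24 h treatment, then PBS washing and 7–10 days regrowth; the figure legend describes continuous 7-day treatment. Colonies were fixed and stained with 2% crystal violet containing 1% glutaraldehyde, then imaged.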

MDA-MB-435 [2] = experiment: Cytotoxicity against human MDA-MB-435 cells incubated for 72 hrs by MTT assay; assay type: functional, cell-based; details: MDA-MB-435, 72 h
In short: (§2)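 Cells were kept in DMEM (MDA-MB-435, MCF7, LNCaP) or RPMI (HT29, HCT116) with 10% heat-inactivated FBS and 2 mM L-glutamine, subconfluent and in exponential growth. They were seeded, allowed to adhere overnight, then exposed continuously to compound (10 mM DMSO stock) for 72 h. MTT was added to 0.3 mg/mL final for 3–4 h at 37 °C, formazan was dissolved in DMSO, and absorbance was read at 570 nm. Runs were in triplicate; IC50 came from log concentration versus percent cell kill.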

MCF7 = experiment: Cytotoxicity against human MCF7 cells incubated for 72 hrs by MTT assay; assay type: functional, cell-based; details: MCF7, 72 h; in short: as §2
[3] = molecular target: Receptor tyrosine-protein kinase erbB-2 (Homo sapiens) (UniProt P04626); experiment: Inhibition of ErbB2 at 10 uM incubated for 60 mins using poly(Glu,Tyr)4:1 substrate and 10 uM ATP by ELISA
In short: (§3)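 ELISA with Poly(Glu,Tyr)4:1 (20 μg/mL) precoated as substrate and 10 μM ATP, in 50 mM HEPES pH 7.4, 20 mM MgCl2, 0.1 mM MnCl2, 0.2 mM Na3VO4, 1 mM DTT. Compound was tested at 10 μM, in duplicate. Kinase reaction ran 60 min at 37 °C. Phosphotyrosine was detected with PY99 and HRP anti-mouse IgG, developed with o-phenylenediamine/H2O2, stopped with H2SO4 and read at 492 nm. Inhibition = [1 − A492 treated/A492 control] × 100%. References: lapatinib (ErbB2) and PP2 (Src), each at 10 μM.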

[4] = molecular target: Proto-oncogene tyrosine-protein kinase Src (Homo sapiens) (UniProt P12931); experiment: Inhibition of SRC at 10 uM incubated for 60 mins using poly(Glu,Tyr)4:1 substrate and 10 uM ATP by ELISA; in short: as §3
LNCaP = experiment: Cytotoxicity against human LNCAP cells incubated for 72 hrs by MTT assay; assay type: functional, cell-based; in short: as §2
HCT-116 [5] = experiment: Cytotoxicity against p53 expressing human HCT116 cells incubated for 72 hrs by MTT assay; assay type: functional, cell-based; details: HCT-116, 72 h; in short: as §2
SK-BR-3 = experiment: Cytotoxicity against human SKBR3 cells incubated for 72 hrs by MTT assay; assay type: functional, cell-based; details: SK-BR-3, 72 h
MDA-MB-435 [6] = experiment: Induction of cell cycle arrest in human in human MDA-MB-435 cells assessed as accumulation at G0/G1 phase at 2 times cytotoxic IC50 level after 12 to 48 hrs by propidium iodide staining based flow cytometry; assay type: functional
HCT-116 [7] = experiment: Cytotoxicity against p53 deficient human HCT116 cells incubated for 72 hrs by MTT assay; assay type: functional, cell-based; details: HCT-116, 72 h; in short: as §2
HT-29 = experiment: Cytotoxicity against human HT-29 cells incubated for 72 hrs by MTT assay; assay type: functional, cell-based; details: HT-29, 72 h; in short: as §2
MDA-MB-435 [8] = experiment: Inhibition of colony formation in human MDA-MB-435 cells at 10 uM treated continuously for 7 days by crystal violet staining based colony formation assay; assay type: functional, cell-based; in short: as §1
MDA-MB-435 [9] = experiment: Induction of cell cycle arrest in human in human MDA-MB-435 cells assessed as accumulation at G0/G1 phase at 2 times cytotoxic IC50 level after 48 hrs by propidium iodide staining based flow cytometry (reference value: 36%); assay type: functional
MDA-MB-435 [10] = experiment: Induction of cell cycle arrest in human in human MDA-MB-435 cells assessed as accumulation at G0/G1 phase at 2 times cytotoxic IC50 level after 12 hrs by propidium iodide staining based flow cytometry; assay type: functional
[11] = molecular target: T1, Human immunodeficiency virus type 1 integrase (Human immunodeficiency virus 1, UniProt Q7ZJM1); experiment: Inhibition of HIV1 integrase 3'-processing activity using [32P]-labeled linear oligonucleotide substrate
[12] = molecular target: T1, Human immunodeficiency virus type 1 integrase; experiment: Inhibition of HIV1 integrase strand transfer activity using [32P]-labeled linear oligonucleotide substrate

T1 sequence (Q7ZJM1 whole entry): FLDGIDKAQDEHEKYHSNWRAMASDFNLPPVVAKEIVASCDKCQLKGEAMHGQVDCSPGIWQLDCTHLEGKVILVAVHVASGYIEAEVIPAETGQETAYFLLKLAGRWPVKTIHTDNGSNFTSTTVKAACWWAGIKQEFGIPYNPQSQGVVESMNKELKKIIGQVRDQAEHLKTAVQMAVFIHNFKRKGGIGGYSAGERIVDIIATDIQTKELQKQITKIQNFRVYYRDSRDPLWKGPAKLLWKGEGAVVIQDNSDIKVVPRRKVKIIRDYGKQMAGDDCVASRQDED
Receptor tyrosine-protein kinase erbB-2 (Homo sapiens), sequence (P04626 whole entry): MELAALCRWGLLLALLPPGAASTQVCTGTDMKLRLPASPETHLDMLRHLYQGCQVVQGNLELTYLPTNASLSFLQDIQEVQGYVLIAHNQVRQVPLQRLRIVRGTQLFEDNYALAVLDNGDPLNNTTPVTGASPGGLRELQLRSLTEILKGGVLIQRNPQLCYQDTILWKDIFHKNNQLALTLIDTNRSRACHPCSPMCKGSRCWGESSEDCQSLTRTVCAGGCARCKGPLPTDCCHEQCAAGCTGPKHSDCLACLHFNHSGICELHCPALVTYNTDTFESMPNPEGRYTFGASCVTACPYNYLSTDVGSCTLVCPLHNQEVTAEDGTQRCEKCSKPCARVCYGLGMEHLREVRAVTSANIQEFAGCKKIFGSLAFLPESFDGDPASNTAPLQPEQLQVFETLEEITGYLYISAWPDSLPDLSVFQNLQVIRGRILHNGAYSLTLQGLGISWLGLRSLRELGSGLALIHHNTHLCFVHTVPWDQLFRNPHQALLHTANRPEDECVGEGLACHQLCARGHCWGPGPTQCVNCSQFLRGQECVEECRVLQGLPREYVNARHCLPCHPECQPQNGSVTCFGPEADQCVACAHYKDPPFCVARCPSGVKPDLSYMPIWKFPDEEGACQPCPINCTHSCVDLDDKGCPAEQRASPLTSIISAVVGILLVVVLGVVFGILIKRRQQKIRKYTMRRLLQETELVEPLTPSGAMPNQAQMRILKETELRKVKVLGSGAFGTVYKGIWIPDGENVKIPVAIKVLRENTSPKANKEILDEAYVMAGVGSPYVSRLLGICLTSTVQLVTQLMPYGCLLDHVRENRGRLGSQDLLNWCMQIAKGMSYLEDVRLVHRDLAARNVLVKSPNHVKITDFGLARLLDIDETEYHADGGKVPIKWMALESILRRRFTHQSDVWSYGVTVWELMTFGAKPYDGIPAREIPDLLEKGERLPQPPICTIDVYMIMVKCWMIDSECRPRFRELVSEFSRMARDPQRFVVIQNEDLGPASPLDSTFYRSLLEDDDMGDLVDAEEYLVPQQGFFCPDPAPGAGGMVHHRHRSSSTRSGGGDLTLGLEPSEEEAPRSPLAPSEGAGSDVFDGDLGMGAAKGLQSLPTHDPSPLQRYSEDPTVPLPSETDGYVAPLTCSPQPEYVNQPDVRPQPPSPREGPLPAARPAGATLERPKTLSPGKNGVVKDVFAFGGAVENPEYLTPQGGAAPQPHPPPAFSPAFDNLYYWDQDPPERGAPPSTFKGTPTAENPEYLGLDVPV
Proto-oncogene tyrosine-protein kinase Src (Homo sapiens), sequence (P12931 2-536 limits assumed): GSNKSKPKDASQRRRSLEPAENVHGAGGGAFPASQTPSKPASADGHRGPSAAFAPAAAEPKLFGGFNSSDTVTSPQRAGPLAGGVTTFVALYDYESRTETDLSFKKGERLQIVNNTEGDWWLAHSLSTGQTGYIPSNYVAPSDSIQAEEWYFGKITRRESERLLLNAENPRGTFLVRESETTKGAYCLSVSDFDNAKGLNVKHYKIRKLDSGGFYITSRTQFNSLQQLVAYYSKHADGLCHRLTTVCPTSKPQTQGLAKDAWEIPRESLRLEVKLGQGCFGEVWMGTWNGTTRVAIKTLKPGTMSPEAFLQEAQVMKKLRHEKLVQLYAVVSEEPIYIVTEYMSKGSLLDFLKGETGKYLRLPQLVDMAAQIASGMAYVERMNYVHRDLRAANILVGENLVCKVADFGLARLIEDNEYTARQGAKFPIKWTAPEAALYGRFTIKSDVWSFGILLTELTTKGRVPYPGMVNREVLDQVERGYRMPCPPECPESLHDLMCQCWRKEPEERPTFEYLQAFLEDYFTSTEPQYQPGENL

Row | SMILES | inhibition (MDA-MB-435 [1]) | IC50 (MDA-MB-435 [2]) [µM] | IC50 (MCF7) [µM] | inhibition [3] [%] | inhibition [4] [%] | IC50 (LNCaP) [µM] | IC50 (HCT-116 [5]) [µM] | IC50 (SK-BR-3) [µM] | Activity (MDA-MB-435 [6]) | IC50 (HCT-116 [7]) [µM] | IC50 (HT-29) [µM] | inhibition (MDA-MB-435 [8]) | Activity (MDA-MB-435 [9]) [%] | Activity (MDA-MB-435 [10]) | IC50 [11] [µM] | IC50 [12] [µM]
1 | N[C@H]1CC[C@H](Nc2c(C(=O)NCc3ccc(F)cc3)nc(Br)c3cccnc23)CC1 | Dose-dependent effect | 6 | 2 | 7 | 13 | 5 | 7 | 2 | Active | 4 | < 1 | Active | – | – | – | –
2 | NCCCNc1c(C(=O)NCc2ccc(F)cc2)nc(Br)c2cccnc12 | – | 5 | 6 | – | – | – | > 20 | – | – | 18 | – | Active | 61 | Active | > 100 | > 100
